Experiments:
MT4 = assay: Tested in vitro against MT-4 cells using MTT assay; type: functional; conditions: Homo sapiens
Method in brief: (§1)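 MT-4 cells (2 × 10⁴/mL) infected with 100 TCID₅₀ HIV-1_LAI, grown with drug dilution series 7 days at 37 °C. MTT added, 2 h at 37 °C, formazan dissolved in acidified 2-propanol with 4% Triton X-100, absorbance at 570 nm. Triplicates. EC₅₀ is concentration suppressing HIV-1 replication by 50%. SI calculated as CC₅₀/EC₅₀.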

[1] = target: Human immunodeficiency virus type 1 reverse transcriptase (Human immunodeficiency virus 1) (UniProt Q72547); assay: Selectivity index expressed as CC50/EC50; type: functional; method in brief: as §1
HeLa [2] = assay: (§2) Tested in vitro against HIV-1 104pre from HeLa-CD4-[…]-beta gal-cells using MAGI assay; type: functional, cell-based; conditions: Homo sapiens
Method in brief: (§3)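 HeLa-CD4-LTR-β-gal indicator cells seeded at 10⁴ cells/well, cultured 24 h, then exposed to HIV-1_104pre at 30 TCID₅₀ for 2 h at 37 °C. Drug series added 2 h before or 2 h after virus, kept present without washing. At 48 h cells fixed (1% formaldehyde, 0.2% glutaraldehyde in PBS), X-Gal stained, blue infected cells counted under microscope.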

HeLa [3] = assay: as §2; type: functional, cell-based, human immunodefficiency virus type 1; conditions: Homo sapiens; method in brief: as §3

Compound | CC50 (MT4) | SI [1] | EC50 (HeLa [2]) | EC50 (HeLa [3])
C#C[C@]1(CO)O[C@@H](n2cnc3c(O)ncnc32)C[C@@H]1O | 216 µM | 14.4 | 0.83 µM | 
C#C[C@]1(CO)O[C@@H](n2cnc3c(N)nc(N)nc32)C[C@@H]1O | 0.82 µM | 2730 | 0.0019 µM | 
C#C[C@]1(CO)O[C@@H](n2cc(CC)c(=O)[nH]c2=O)C[C@@H]1O | > 360 µM |  |  | 
C#C[C@]1(CO)O[C@@H](n2cc(Cl)c(=O)[nH]c2=O)C[C@@H]1O | 81.7 µM | 13.6 |  | 
C#C[C@]1(CO)O[C@@H](n2cc(I)c(=O)[nH]c2=O)C[C@@H]1O | > 260 µM | > 765 | 0.36 µM | 
C#C[C@]1(CO)O[C@@H](n2cc(F)c(N)nc2=O)C[C@@H]1O | > 100 µM | > 3330 | 0.002 µM | 
Cc1cn([C@H]2C[C@H](N=[N+]=[N-])[C@@H](CO)O2)c(=O)[nH]c1=O [ZIDOVUDINE] | > 100 µM | > 2630 | 0.002 µM | 
C#C[C@]1(CO)O[C@@H](n2cc(C)c(=O)[nH]c2=O)C[C@@H]1O | > 380 µM | > 623 | 0.4 µM | 
C#C[C@]1(CO)O[C@@H](n2cc(C)c(N)nc2=O)C[C@@H]1O | 0.7 µM | 63 | 0.0057 µM | 
C#C[C@]1(CO)O[C@@H](n2cnc3c(N)ncnc32)C[C@@H]1O | 11.7 µM | 975 | 0.0068 µM | 
C#C[C@]1(CO)O[C@@H](n2cnc3c(=O)[nH]c(N)nc32)C[C@@H]1O | 1.5 µM | 1070 |  | 0.0071 µM
C#C[C@]1(CO)O[C@@H](n2cc(Br)c(=O)[nH]c2=O)C[C@@H]1O | > 100 µM | > 44 |  | 
C#C[C@]1(CO)O[C@@H](n2cnc3cncnc32)C[C@@H]1O | > 380 µM | > 3.2 | 132 µM | 
C#C[C@]1(CO)O[C@@H](n2cc(Cl)c(N)nc2=O)C[C@@H]1O | > 100 µM |  |  | 
C#C[C@]1(CO)O[C@@H](n2cc(I)c(N)nc2=O)C[C@@H]1O | > 100 µM |  |  | 
C#C[C@]1(CO)O[C@@H](n2ccc(N)nc2=O)C[C@@H]1O |  | 192 | 0.00096 µM | 
C#C[C@]1(CO)O[C@@H](n2ccc(=O)[nH]c2=O)C[C@@H]1O | > 100 µM |  |  | 
C#C[C@]1(CO)O[C@@H](n2cc(F)c(=O)[nH]c2=O)C[C@@H]1O | 3.4 µM |  |  | 
C#C[C@]1(CO)O[C@@H](n2cc(Br)c(N)nc2=O)C[C@@H]1O | > 100 µM |  |  | 

Source: ChEMBL document CHEMBL1133528, “Syntheses of 4'-C-ethynyl-beta-D-arabino- and 4'-C-ethynyl-2'-deoxy-beta-D-ribo-pentofuranosylpyrimidines and -purines and evaluation of their anti-HIV activity” (J Med Chem, 2000)
